E coli WT exp: blocks growth of wild type E. coli BW25113; OD600 absorbance; growth inhibition, % at 100 µM; 98,000 tested, 0.15% active;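 active means growth inhibition above about 50% at one test dose, limit read from the data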;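 further: growth measured after 20 h incubation at 37 °C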
PostGolgi ctrl: growth of the yeast control strain, post-Golgi counter-screen | efflux-deficient yeast background strain, growth absorbance A615, 16 h | inhibition, % at 10 µM | 98,000 tested, 5% active | AID 738
tolC growth inh: blocks growth of E. coli BW25113 tolC mutant; OD615; growth inhibition, % at 10 µM (by protocol); 65,000 tested, 2.2% active;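 active means growth inhibition at or above a cutoff equal to the mean over every tested compound plus 3 SD, cut at about 60% in these data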;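 further: growth measured after 20 h incubation at 37 °C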
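signal = optical density read at 615 nm | test system = E. coli ΔtolC::kan strain BW25113 | timing = 20 h compound exposure of bacteria at 37 °C | buffer or medium = LB medium plus 50 µg/mL kanamycin | compound dosing = 10 µM final, single dose | evaluation = % inhibition of E. coli growth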
Cav3 T inh: human Cav3.2 channel inhibition, primary screen; O95180; Cav3.2-expressing cells, Fluo-4 calcium fluorescence FDSS; active compounds read low; B-score at 10 µM; 100,000 tested, 4% active; AID 449739;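 active means single-dose well whose peak fluorescence ratio is a statistical outlier from its plate by either plate-standardised score or position-corrected B-score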
Target sequence (O95180 whole entry, looked up): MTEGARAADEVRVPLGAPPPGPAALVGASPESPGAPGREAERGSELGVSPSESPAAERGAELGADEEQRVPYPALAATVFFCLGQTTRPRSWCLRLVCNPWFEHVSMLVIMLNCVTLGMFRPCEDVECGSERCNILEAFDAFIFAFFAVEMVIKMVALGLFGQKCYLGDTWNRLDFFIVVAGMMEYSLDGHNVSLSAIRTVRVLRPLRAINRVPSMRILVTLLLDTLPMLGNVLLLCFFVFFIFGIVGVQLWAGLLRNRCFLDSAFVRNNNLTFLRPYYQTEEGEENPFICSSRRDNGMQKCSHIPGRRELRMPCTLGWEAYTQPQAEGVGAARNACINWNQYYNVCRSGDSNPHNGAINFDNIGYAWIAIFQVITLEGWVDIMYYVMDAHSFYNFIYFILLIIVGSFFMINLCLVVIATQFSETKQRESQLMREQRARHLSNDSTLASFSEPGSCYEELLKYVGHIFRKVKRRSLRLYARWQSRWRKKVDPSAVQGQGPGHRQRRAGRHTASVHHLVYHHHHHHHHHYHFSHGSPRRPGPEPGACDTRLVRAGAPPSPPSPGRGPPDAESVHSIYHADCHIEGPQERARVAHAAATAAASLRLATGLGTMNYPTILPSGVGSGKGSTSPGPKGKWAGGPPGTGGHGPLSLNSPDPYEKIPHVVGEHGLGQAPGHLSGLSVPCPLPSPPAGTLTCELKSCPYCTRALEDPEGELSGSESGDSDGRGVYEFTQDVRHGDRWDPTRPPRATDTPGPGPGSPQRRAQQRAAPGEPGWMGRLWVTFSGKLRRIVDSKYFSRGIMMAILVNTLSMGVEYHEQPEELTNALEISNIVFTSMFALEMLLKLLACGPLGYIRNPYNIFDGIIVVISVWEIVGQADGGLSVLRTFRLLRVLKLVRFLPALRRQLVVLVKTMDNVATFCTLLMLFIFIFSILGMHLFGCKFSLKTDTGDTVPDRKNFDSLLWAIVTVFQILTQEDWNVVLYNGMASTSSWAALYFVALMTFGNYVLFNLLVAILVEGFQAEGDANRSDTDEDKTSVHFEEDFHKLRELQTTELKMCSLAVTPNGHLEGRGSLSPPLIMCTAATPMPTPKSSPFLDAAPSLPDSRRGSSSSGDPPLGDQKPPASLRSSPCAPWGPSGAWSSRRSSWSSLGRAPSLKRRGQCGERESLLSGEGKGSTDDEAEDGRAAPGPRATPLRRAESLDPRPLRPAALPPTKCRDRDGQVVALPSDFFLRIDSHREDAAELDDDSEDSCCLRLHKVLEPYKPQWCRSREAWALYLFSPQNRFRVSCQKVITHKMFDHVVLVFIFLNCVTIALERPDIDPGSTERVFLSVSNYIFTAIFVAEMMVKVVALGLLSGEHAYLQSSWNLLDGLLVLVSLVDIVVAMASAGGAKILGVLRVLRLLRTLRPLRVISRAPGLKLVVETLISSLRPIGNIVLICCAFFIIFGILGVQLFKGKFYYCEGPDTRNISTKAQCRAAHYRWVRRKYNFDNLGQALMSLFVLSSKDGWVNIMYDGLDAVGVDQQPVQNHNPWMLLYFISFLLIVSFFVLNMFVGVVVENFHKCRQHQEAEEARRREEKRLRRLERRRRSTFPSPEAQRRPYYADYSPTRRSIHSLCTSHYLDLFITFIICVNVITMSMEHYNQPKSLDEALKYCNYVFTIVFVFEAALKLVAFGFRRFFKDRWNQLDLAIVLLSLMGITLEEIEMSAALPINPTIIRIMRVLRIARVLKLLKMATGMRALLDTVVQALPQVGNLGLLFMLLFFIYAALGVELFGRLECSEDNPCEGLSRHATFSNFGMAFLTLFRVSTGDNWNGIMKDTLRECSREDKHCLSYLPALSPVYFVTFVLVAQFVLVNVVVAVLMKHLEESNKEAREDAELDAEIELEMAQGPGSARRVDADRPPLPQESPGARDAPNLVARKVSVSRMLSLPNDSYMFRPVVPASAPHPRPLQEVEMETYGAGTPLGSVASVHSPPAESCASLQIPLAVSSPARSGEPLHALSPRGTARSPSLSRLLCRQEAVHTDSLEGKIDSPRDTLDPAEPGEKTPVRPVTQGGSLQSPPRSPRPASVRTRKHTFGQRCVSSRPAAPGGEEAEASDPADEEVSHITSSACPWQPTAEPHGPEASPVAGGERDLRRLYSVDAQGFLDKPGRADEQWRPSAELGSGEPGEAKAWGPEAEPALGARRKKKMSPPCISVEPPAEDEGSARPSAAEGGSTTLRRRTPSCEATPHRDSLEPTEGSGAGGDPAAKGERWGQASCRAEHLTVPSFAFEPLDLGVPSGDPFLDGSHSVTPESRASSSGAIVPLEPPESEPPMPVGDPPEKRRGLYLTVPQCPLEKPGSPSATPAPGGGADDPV
PostGolgi yeast: growth inhibition of a yeast mutant, post-Golgi transport screen. post-Golgi transport phenotypic cell assay. AID 739. 98,000 tested, 0.9% active. inhibition, % at 10 µM;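 further: yeast cells grown in 1536-well plates; yeast grown about 18 h at 30C before absorbance read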
The depositor's hits bear a star; · = no result shown. This is a sample that favours compounds with a hit; in the whole collection about 8.4% have one here. Unless noted, no stated cut-off is given here; in the data, active means inhibition above about 30%; inactive means the rest.

SMILES	E coli WT exp	PostGolgi ctrl	tolC growth inh	Cav3 T inh	PostGolgi yeast
Cn1c(=O)c(NCCO)c2c3c(cccc31)C(=O)c1ccccc1-2	-5	6	25	-9*	7
Cc1csc(SCC(=O)Nc2nc(-c3ccccc3)cs2)n1	0	15	91*	-6*	1
O=C(CSc1nnnn1C1CCCC1)Nc1cccc(NC(=O)c2ccco2)c1	3	5	24	-0.44	5
Cc1cc(Br)ccc1OCC(=O)N(Cc1nc(-c2ccccc2)no1)C(C)C	-11	26	43	-4.8*	-2
CC(O)c1ccc2c(c1)OCCOCCN(C)CCOCCO2 (configuration not stated)	-3	5	-21	0.12	4
COc1ccccc1-c1nnc(SC/C(O)=C(\C#N)c2nc3ccccc3[nH]2)n1C1CCCCC1	·	·	71*	·	·
Cc1cccc(C)c1NC(=O)CSc1nnc([C@H](C)NC(=O)OC(C)(C)C)o1	-8	24	-6	0.31	4
CC1Oc2ccccc2N(CC(=O)N(Cc2ccccc2)Cc2ccccn2)C1=O (configuration not stated)	0	5	-7	-1.4	-10
CC(C)=CCSc1nnc([C@@H](NC(=O)OC(C)(C)C)C(C)C)o1	6	6	15	-2.9*	14
CCc1ccc(OCC(=O)N(C)CCC#N)c(Br)c1	0	39*	-16	1.4	-14
O=C(CSc1ncnc2c1oc1ccccc12)N1CCc2ccccc2C1	·	·	-7	·	·
COc1ccc(NS(=O)(=O)c2cc(OC)ccc2NC(=O)c2cc(C)oc2C)cc1	-3	1	17	-2.3	-10
CCC(=O)Nc1cccc2c1C(=O)N(C)C2=O	·	·	·	0.28	·
CCCCN(CC(=O)Nc1c(C)cccc1CC)C(=O)SCC	8	9	·	-3.8*	1
O=C(Nc1ccccc1)C1CCN(c2nccs2)CC1	-11	20	0	0.47	2
FC(F)(F)c1nc2nncn2c2c1CCCCC2	1	6	17	-0.52	-7
CCc1cc2c(=O)n(Cc3ccco3)c(SCc3c(C)noc3C)nc2s1	-28	33*	65*	-2.9	-5
O=[N+]([O-])c1cccnc1N1CCC(c2cc(-c3ccc(Cl)cc3Cl)n[nH]2)CC1	-12	59*	·	-0.49	2
CC1CCN(c2nc3c(c(=O)n(C)c(=O)n3C)n2CCSc2nc3ccccc3s2)CC1	-2	36*	8	-1.3	16
CCOc1ccc(OCC)c(NC(=O)C2CCCN2S(=O)(=O)c2cccc3cccnc23)c1 (configuration not stated)	-5	27	19	0.29	6
Cc1cccc(N2CCN(C(=O)Cc3ccc(Br)cc3)CC2)c1C	-5	46*	·	-1.5	18
CCOC(=O)N1CCN(C(=O)Nc2ccc(Cl)cc2Cl)CC1	12	9	-11	0.34	9
c1ccc(-n2ncc3c(NCc4ccc5c(c4)OCO5)ncnc32)cc1	·	·	-1	0.33	·
COc1cccc(/C=N/NC(=O)CO/N=C(\C)c2cccs2)c1OC	-1	-2	·	·	-1
Cc1ccc(NCc2nnc(SCCN3CCCCC3)n2CC2CCCO2)c(C)c1 (configuration not stated)	-2	6	-20	1.5	4
SMILES	E coli WT exp	PostGolgi ctrl	tolC growth inh	Cav3 T inh	PostGolgi yeast
COCCn1c(=NC(=O)CSC(C)=O)sc2cc(F)ccc21	-1	-6	-7	-8.7*	-4
Cc1nc2sccn2c1-c1nc(C2CC2)c(C(=O)c2ccc3c(c2)NC(=O)CO3)s1	·	·	10	·	·
O=C(Nc1ccc(F)cc1F)NC1CC(=O)N(Cc2ccccc2)C1 (configuration not stated)	-2	5	-12	0.079	4
COc1ccc2cc(Br)ccc2c1CC(=O)NC1CC(C)(C)NC(C)(C)C1	-8	4	·	0.12	2
CCn1nc(C)c(/C=N/NC(=O)c2ccc3c(c2)c(C)c(C)n3Cc2ccccc2)c1C	-7	10	·	-6.2*	4
CN(C)c1ccc(C=C2C(=O)OC(C)(C(C)(C)C)OC2=O)cc1 (configuration not stated)	0	4	·	0.4	4
CC(C)(C)n1nnnc1CN(Cc1ccc(F)cc1)Cc1ccco1	-5	28	·	-4.7*	-4
O=S(=O)(NC(=NC1CCCC1)C(F)(F)F)c1ccccc1	2	25	-2	0.34	-1
CCN(CC)CCCNC(CC(=O)O)C(=O)O (configuration not stated)	·	·	-15	·	·
Cc1cc(C)nc(SCc2nnc(SCC(=O)Nc3ccc(C)c(C)c3)n2Cc2ccco2)n1	-20	17	33	-8*	-8
CCOC(=O)CSc1nc2ccccc2n1CC(=O)N(C(C)C)C(C)C	-1	16	-5	1.2	5
O=S(=O)(NCC(c1cccnc1)N1CCN(c2ccccc2)CC1)c1cccs1 (configuration not stated)	-7	55*	12	-0.0064	88*
Cc1csc(N(C(=O)c2cccc(S(=O)(=O)N(C)C)c2)c2ccccc2)n1	1	15	3	-0.11	2
COC(=O)C1=NN(C(=O)c2ccc(C)cc2)C(O)(c2ccc(Cl)cc2)C1 (configuration not stated)	9	12	·	-3.2*	-5
COc1ccc(NC(=O)OC(C)C)cc1	9	6	·	0.19	6
CC(C)(C)NS(=O)(=O)c1ccc2nc(NC(=O)Cc3cccs3)sc2c1	12	22	26	-4.2*	1
COC(=O)c1ccc(NC(=O)Nc2ccc(F)c(Cl)c2)cc1	15	35*	·	0.66	3
CC1(C)Cc2c(sc3c2c(=N)n(Cc2ccco2)c(=O)n3CC(=O)Nc2cccc(Cl)c2)CO1	-15	5	19	-5.2*	-6
NC(=O)c1ccc(C(F)(F)F)n(Cc2ccccc2Cl)c1=O	-8	44*	·	-0.65	2
COc1cccc(N2C(=O)C(c3ccccc3)=C(c3nc4ccccc4s3)C2NC(C)=O)c1 (configuration not stated)	0	8	·	·	-3
CCOC(=O)Nc1ccc2c(c1)N(C(=O)N(CC)CC)c1ccccc1CC2	·	·	37	·	·
O=C(CN1CCN(c2ccccc2)CC1)Nc1ccc(OCc2ccccc2)cc1	-8	48*	·	-0.77	2
CN1C(C(=O)NCCc2cccs2)CC2Cn3c(nc4ccccc43)C21 (configuration not stated)	·	·	·	0.82	·
COc1ccc(S(=O)(=O)Nc2cc3c4c(oc3c3ccccc23)CCCC4=O)cc1	-2	45*	·	-0.073	2
Cc1nnsc1C(=O)NNS(=O)(=O)c1ccccc1	7	38*	·	0.069	2
O=C1CC2(CCCC2)Oc2ccc(F)cc21	·	·	·	0.43	·
O=C(CS(=O)(=O)Cc1ccccc1)Nc1ccc(S(=O)(=O)N2CCCCCC2)cc1	-5	0	·	-7.1*	-5

High-throughput results: PubChem, several laboratories
